ChEMBL document CHEMBL4130356, “Design, synthesis and 2D QSAR study of novel pyridine and quinolone hydrazone derivatives as potential antimicrobial and antitubercular agents” (Eur J Med Chem, 2017)
In brackets after ≈: the same amount, converted by molar mass. Activity calls are given as the source filed them. The rule behind the calls is not given here.

What was measured:
[1] = system: Aspergillus fumigatus; test: Antimicrobial activity against Aspergillus fumigatus RCMB 02568 assessed as diameter of zone inhibition at 100 ug/ml after 48 hrs by agar well diffusion assay; type: functional; settings: for zone of inhibition at 100 µg/mL: RCMB 02568, 48 h, read-out: DIZ
Summary of the method: (§1)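 Agar well diffusion on malt agar plates seeded with the fungus, using 1 cm wells. Plates were held at 4°C for 1 h for diffusion, then incubated at 28°C. Inhibition zone diameters were measured at 48 h. Amphotericin B was the positive control. Run in triplicate, with the mean zone reported.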

[2] = system: Candida albicans; test: Antimicrobial activity against Candida albicans RCMB 05036 assessed as diameter of zone inhibition at 100 ug/ml after 48 hrs by agar well diffusion assay; type: functional; settings: for zone of inhibition at 100 µg/mL: RCMB 05036, 48 h, read-out: DIZ; summary of the method: as §1
[3] = system: Streptococcus pneumoniae; test: Antimicrobial activity against Streptococcus pneumoniae RCMB 010010 assessed as diameter of zone inhibition at 100 ug/ml after 24 hrs by agar well diffusion assay; type: functional; settings: for zone of inhibition at 100 µg/mL: RCMB 010010, 24 h, read-out: DIZ
Summary of the method: (§2)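 Agar well diffusion on nutrient agar plates seeded with the bacterium, using 1 cm wells. Plates were held at 4°C for 1 h for diffusion, then incubated at 37°C. Inhibition zone diameters were measured at 24 h. Ciprofloxacin was the positive control. Run in triplicate, with the mean zone reported.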

[4] = system: Staphylococcus aureus; test: Antimicrobial activity against Staphylococcus aureus RCMB 010028 assessed as diameter of zone inhibition at 100 ug/ml after 24 hrs by agar well diffusion assay; type: functional; settings: for zone of inhibition at 100 µg/mL: RCMB 010028, 24 h, read-out: DIZ; summary of the method: as §2
[5] = system: Escherichia coli; test: Antimicrobial activity against Escherichia coli RCMB 010052 assessed as diameter of zone inhibition at 100 ug/ml after 24 hrs by agar well diffusion assay; type: functional; settings: for zone of inhibition at 100 µg/mL: RCMB 010052, 24 h, read-out: DIZ; summary of the method: as §2
[6] = system: Mycobacterium tuberculosis; test: Antimycobacterial activity against Mycobacterium tuberculosis RCMB 010126 clinical isolate after 7 days by MABA; type: functional
Summary of the method: (§3)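 Inoculum from fresh LJ culture resuspended in 7H9-S broth with casitone, glycerol and OADC, adjusted to McFarland No. 1 and diluted 1:20. Serial two-fold compound dilutions in 7H9-S; isoniazid reference. Incubated 7 days at 37°C in air, then Alamar blue added and incubated overnight. Percent inhibition = 1 − (test well/growth-control mean) × 100; MIC = lowest concentration preventing blue-to-pink change.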

[7] = system: Mycobacterium tuberculosis; test: Antimycobacterial activity against Mycobacterium tuberculosis RCMB 010126 clinical isolate assessed as inhibition zone after 7 days by MABA; type: functional; summary of the method: as §3
[8] = system: Pseudomonas aeruginosa; settings: RCMB 010043, 100 ug/ml
[9] = system: Aspergillus fumigatus; test: Antimicrobial activity against Aspergillus fumigatus RCMB 02568 after 48 hrs by serial dilution method; type: functional; settings: RCMB 02568, 48 h
Summary of the method: (§4)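 Serial twofold dilution in microtiter plates starting from a 100 mmol stock in DMSO; final concentrations 125 down to 0.12 […]. Incubated at 28°C and read on a microplate reader after 48 h. Amphotericin B was the reference. Run in triplicate, with the average taken. MIC was the lowest concentration inhibiting growth.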

[10] = system: Candida albicans; test: Antimicrobial activity against Candida albicans RCMB 05036 after 48 hrs by serial dilution method; type: functional; settings: RCMB 05036, 48 h; summary of the method: as §4
[11] = system: Streptococcus pneumoniae; test: Antimicrobial activity against Streptococcus pneumoniae RCMB 010010 after 24 hrs by serial dilution method; type: functional; settings: RCMB 010010, 24 h
Summary of the method: (§5)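 Serial twofold dilution in microtiter plates starting from a 100 mmol stock in DMSO; final concentrations 125 down to 0.12 […]. Incubated at 37°C and read on a microplate reader after 24 h. Ciprofloxacin was the reference. Run in triplicate, with the average taken. MIC was the lowest concentration inhibiting growth.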

[12] = system: Staphylococcus aureus; test: Antimicrobial activity against Staphylococcus aureus RCMB 010028 after 24 hrs by serial dilution method; type: functional; settings: RCMB 010028, 24 h; summary of the method: as §5
[13] = system: Escherichia coli; test: Antimicrobial activity against Escherichia coli RCMB 010052 after 24 hrs by serial dilution method; type: functional; settings: RCMB 010052, 24 h; summary of the method: as §5
[14] = system: Pseudomonas aeruginosa; settings: RCMB 010043
[15] = Mycobacterium tuberculosis, RCMB 010126, 168 h

Row | Structure (SMILES) | diameter of the inhibition zone (DIZ) [1] | diameter of the inhibition zone (DIZ) [2] | diameter of the inhibition zone (DIZ) [3] | diameter of the inhibition zone (DIZ) [4] | diameter of the inhibition zone (DIZ) [5] | MIC [6, 15] | inhibition zone (IZ) [7] | DIZ [8] | zone of inhibition at 100 µg/mL [1] | zone of inhibition at 100 µg/mL [2] | zone of inhibition at 100 µg/mL [3] | MIC [6] | MIC [9] | zone of inhibition at 100 µg/mL [4] | zone of inhibition at 100 µg/mL [5] | MIC [10] | MIC [11] | MIC [12] | MIC [13] | MIC [14]
1 | Cc1nc(-c2cccc(Cl)c2)ccc1C(=O)N/N=C/c1ccc(F)cc1 | inactive | inactive | inactive | inactive | inactive | 3.12 µg/mL (≈ 8.48 µM) | 52.34 mm | inactive |  |  |  |  |  |  |  |  |  |  |  | 
2 | Cc1ccc(/C=N/NC(=O)c2c[nH]c3ccc(Cl)cc3c2=O)cc1 |  |  |  | inactive | inactive |  | inactive | inactive | 10.3 mm | 12.1 mm | 20.4 mm | inactive |  |  |  |  |  |  |  | 
3 | O=C(N/N=C/c1ccc(Cl)cc1)c1c[nH]c2cc(Cl)ccc2c1=O |  |  |  |  |  | 99.8 µg/mL (≈ 277 µM) | 19.35 mm | inactive | 17.3 mm | 15.2 mm | 17.1 mm |  | 15.6 µg/mL (≈ 43.4 µM) | 16.2 mm | 18.3 mm | 31.2 µg/mL (≈ 86.8 µM) | 15.6 µg/mL (≈ 43.4 µM) | 31.2 µg/mL (≈ 86.8 µM) | 7.81 µg/mL (≈ 21.7 µM) | inactive
4 | O=C(N/N=C/c1ccc(F)cc1)c1c[nH]c2cc(Cl)ccc2c1=O |  |  |  |  |  | 12.5 µg/mL (≈ 36.3 µM) | 36.42 mm | inactive | 16.8 mm | 14.4 mm | 16.9 mm |  |  | 16.2 mm | 12.5 mm |  |  |  |  | 
5 | Cc1ccc(/C=N/NC(=O)c2c[nH]c3cc(Cl)ccc3c2=O)cc1 |  |  |  |  |  |  | inactive | inactive | 13.7 mm | 14.5 mm | 13.9 mm | inactive | 62.5 µg/mL (≈ 184 µM) | 14.4 mm | 15 mm | 62.5 µg/mL (≈ 184 µM) | 62.5 µg/mL (≈ 184 µM) | 62.5 µg/mL (≈ 184 µM) | 62.5 µg/mL (≈ 184 µM) | inactive
6 | Cc1nc(-c2cccc(Cl)c2)ccc1C(=O)N/N=C/c1ccc(Cl)cc1Cl | inactive | inactive |  |  | inactive | 6.24 µg/mL (≈ 14.9 µM) | 41.98 mm | inactive |  |  | 19.3 mm |  |  | 11.4 mm |  |  |  |  |  | 
7 | Cc1nc(-c2ccc(Cl)cc2)ccc1C(=O)N/N=C/c1ccc(F)cc1 | inactive | inactive | inactive | inactive | inactive | 6.24 µg/mL (≈ 17 µM) | 40.31 mm | inactive |  |  |  |  |  |  |  |  |  |  |  | 
8 | O=C(N/N=C/c1ccc(Cl)cc1Cl)c1c[nH]c2ccc(Cl)cc2c1=O |  |  |  |  |  | 99.8 µg/mL (≈ 253 µM) | 18.3 mm | inactive | 16.9 mm | 14.1 mm | 17.5 mm |  | 15.6 µg/mL (≈ 39.6 µM) | 15.7 mm | 20.7 mm | 62.5 µg/mL (≈ 158 µM) | 7.81 µg/mL (≈ 19.8 µM) | 15.6 µg/mL (≈ 39.6 µM) | 1.95 µg/mL (≈ 4.94 µM) | inactive
9 | COc1ccc(/C=N/NC(=O)c2c[nH]c3cc(Cl)ccc3c2=O)cc1OC |  |  |  |  |  |  | inactive | inactive | 20.3 mm | 16.2 mm | 17.3 mm | inactive | 3.9 µg/mL (≈ 10.1 µM) | 20.6 mm | 20.3 mm | 31.2 µg/mL (≈ 81 µM) | 15.6 µg/mL (≈ 40.5 µM) | 1.95 µg/mL (≈ 5.05 µM) | 3.9 µg/mL (≈ 10.1 µM) | inactive
10 | Cc1ccc(/C=N/NC(=O)c2ccc(-c3ccc(Cl)cc3)nc2C)cc1 | inactive | inactive | inactive | inactive | inactive | 49.9 µg/mL (≈ 137 µM) | 26.35 mm | inactive |  |  |  |  |  |  |  |  |  |  |  | 
11 | CC1(C)S[C@@H]2[C@H](NC(=O)[C@H](N)c3ccccc3)C(=O)N2[C@H]1C(=O)O [AMPICILLIN] |  |  |  |  |  |  |  |  |  |  | 23.8 mm |  |  | 27.4 mm |  |  | 0.98 µg/mL (≈ 2.8 µM) | 0.98 µg/mL (≈ 2.8 µM) |  | 
12 | Cc1nc(-c2ccc(Cl)cc2)ccc1C(=O)N/N=C/c1ccc(Cl)cc1 | inactive | inactive | inactive | inactive | inactive | 12.5 µg/mL (≈ 32.5 µM) | 36.24 mm | inactive |  |  |  |  |  |  |  |  |  |  |  | 
13 | COc1cc(/C=N/NC(=O)c2c[nH]c3cc(Cl)ccc3c2=O)cc(OC)c1OC | inactive | inactive | inactive | inactive | inactive | 6.24 µg/mL (≈ 15 µM) | 42.65 mm | inactive |  |  |  |  |  |  |  |  |  |  |  | 
14 | NNC(=O)c1ccncc1 [ISONIAZID] |  |  |  |  |  | 0.75 µg/mL (≈ 5.47 µM) | inactive |  |  |  |  |  |  |  |  |  |  |  |  | 
15 | C[C@@H]1[C@H](O)[C@@H](C)/C=C/C=C/C=C/C=C/C=C/C=C/C=C/[C@H](O[C@@H]2O[C@H](C)[C@@H](O)[C@H](N)[C@@H]2O)C[C@@H]2O[C@](O)(C[C@@H](O)C[C@@H](O)[C@H](O)CC[C@@H](O)C[C@@H](O)CC(=O)O[C@H]1C)C[C@H](O)[C@H]2C(=O)O [AMPHOTERICIN B] |  |  |  |  |  |  |  |  | 23.7 mm | 25.4 mm |  |  | 1.95 µg/mL (≈ 2.11 µM) |  |  | 0.98 µg/mL (≈ 1.06 µM) |  |  |  | 
